Data as given in ChEMBL document CHEMBL4342502, “Synthesis and Antichlamydial Activity of Molecules Based on Dysregulators of Cylindrical Proteases” (J Med Chem, 2020).
Calls of active or inactive are those of the source. The calls are words filed in the database; no cut-off is given here.

Legend:
[1] = molecular target: ATP-dependent Clp protease proteolytic subunit (Escherichia coli (strain K12)) (UniProt P0A6G7); assay: (§1) Activation of recombinant Escherichia coli ClpP assessed as induction of casein degradation at 0.1 to 1 uM using FITC-labelled casein as substrate pretreated with enzyme for 30 mins followed by substrate addition and measured every 3 mins for 3 hrs in absence of AAA+ chaperone by fluorescence based tecan-plate reader assay
Sequence of ATP-dependent Clp protease proteolytic subunit (Escherichia coli (strain K12)) (P0A6G7 whole entry): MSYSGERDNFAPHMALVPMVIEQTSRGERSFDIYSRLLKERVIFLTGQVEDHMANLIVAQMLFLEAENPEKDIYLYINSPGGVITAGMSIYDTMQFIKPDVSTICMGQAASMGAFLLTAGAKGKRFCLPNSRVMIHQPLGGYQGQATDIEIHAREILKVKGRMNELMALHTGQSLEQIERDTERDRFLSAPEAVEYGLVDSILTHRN
Summary of the method: (§2)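 Recombinant C-terminal His6-tagged ClpP, expressed in a clpAPX-null E. coli strain and purified (mammalian ClpP without mitochondrial signal, codon-optimized). ClpP at 1 or 0.1 μM (E. coli), 1 μM (human, mouse) or 6 μM (chlamydial ClpP1 and ClpP2) preincubated with compound or DMSO, 30 min, 32 °C, in HEPES pH 7.6/KCl/MgCl2/DTT/glycerol buffer. 20 μM FITC-casein then added. Fluorescence (ex 490/em 525 nm) read every 3 min for 3 h. At least three runs on at least two protein preparations.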

[2] = as §1, with “recombinant human C-terminal 6xHis-tagged ClpP expressed in” for “recombinant”, “coli” for “coli ClpP”; summary of the method: as §2
[3] = as §1, with “recombinant mouse C-terminal 6xHis-tagged ClpP expressed in” for “recombinant”, “coli” for “coli ClpP”; summary of the method: as §2
[4] = system: Chlamydia trachomatis; assay: Anti-chlamydial activity against Chlamydia trachomatis Serovar LGV-L2 infected in Hep2 cells assessed as inhibition of chlamydial inclusion at 50 ug/ml treated at 8 hrs post infection and measured at 24 hrs post-infection by immunofluorescence assay; type: functional, organism-based
Summary of the method: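 HEp-2 cells infected with C. trachomatis serovar L2. Compounds at 50 μg/mL added 8 hpi; inclusion number and size assessed by immunofluorescence at 24 hpi against untreated cells. Cell morphology and viability checked by phase-contrast microscopy.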

[5] = system: Staphylococcus aureus; assay: Antibacterial activity against methicillin-resistant Staphylococcus aureus ATCC 43300 assessed as bacterial growth inhibition at 32 ug/ml measured after 16 hrs by broth microdilution method; type: functional, organism-based
[6] = system: Escherichia coli; assay: Antibacterial activity against Escherichia coli ATCC 25922 assessed as bacterial growth inhibition at 32 ug/ml measured after 16 hrs by broth microdilution method; type: functional, organism-based
[7] = system: Acinetobacter baumannii; assay: Antibacterial activity against Acinetobacter baumannii ATCC 19606 assessed as bacterial growth inhibition at 32 ug/ml measured after 16 hrs by broth microdilution method; type: functional, organism-based; details: ATCC 19606 = CIP 70.34 = JCM 6841
[8] = system: Candida albicans; assay: Antifungal activity against Candida albicans ATCC 90028 assessed as fungal growth inhibition at 32 ug/ml measured after 16 hrs by broth microdilution method; type: functional, organism-based
[9] = system: Cryptococcus neoformans; assay: Antifungal activity against Cryptococcus neoformans var. grubii H99 ATCC […] as fungal growth inhibition at 32 ug/ml measured after 16 hrs by broth microdilution method; type: functional, organism-based; details: var. grubii H99 ATCC 208821
[10] = system: Staphylococcus aureus; assay: Antibacterial activity against Staphylococcus aureus JE2 assessed as bacterial growth inhibition at 32 ug/ml measured after 16 hrs by broth microdilution method; type: functional, organism-based
Summary of the method: (§3)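 Broth microdilution in Mueller Hinton broth, triplicate. Direct colony suspension at 1.5 x 10^8 CFU/mL diluted to ~10^5 CFU/mL. Serial dilutions made from DMSO stocks at 1 mg/mL; vancomycin positive control, blank medium negative control. Incubated 16 h at optimum temperature. MIC is the lowest concentration without visible growth at 600 nm; mean of triplicate determinations.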

[11] = system: Pseudomonas aeruginosa; assay: Antibacterial activity against Pseudomonas aeruginosa ATCC 27853 assessed as bacterial growth inhibition at 32 ug/ml measured after 16 hrs by broth microdilution method; type: functional, organism-based
[12] = system: HaCaT; assay: Cytotoxicity against immortal human HaCaT cells assessed as reduction in cell viability at 50 ug/ml after 24 hrs by CCK-8 assay; type: cell-based
Summary of the method: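 HeLa 229 and HaCaT cells in DMEM with 10% FBS and 1% penicillin/streptomycin, 37 °C, 5% CO2, seeded at 5000 cells/well. Next day treated with 50 μg/mL in triplicate, with matching DMSO controls. After 24 h, CCK-8 added for 2 h; corrected absorbance read at 450 nm.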

[13] = system: Staphylococcus aureus; assay: Antibacterial activity against Staphylococcus aureus JE2 assessed as bacterial death up to 256 ug/ml measured after 16 hrs by broth microdilution method; type: functional, organism-based; summary of the method: as §3
[14] = system: Klebsiella pneumoniae; assay: Antibacterial activity against Klebsiella pneumoniae ATCC 700603 assessed as bacterial growth inhibition at 32 ug/ml measured after 16 hrs by broth microdilution method; type: functional, organism-based
[15] = system: Escherichia coli; assay: Antibacterial activity against Escherichia coli K12 assessed as bacterial death up to 256 ug/ml measured after 16 hrs by broth microdilution method; type: functional, organism-based; details: K-12; summary of the method: as §3
[16] = system: Escherichia coli; assay: Antibacterial activity against Escherichia coli K12 assessed as bacterial growth inhibition at 32 ug/ml measured after 16 hrs by broth microdilution method; type: functional, organism-based; details: K-12; summary of the method: as §3
[17] = Mutagenicity in Drosophila melanogaster somatic cells assessed as frequency of clone formation in HB crosses at 0.25 to 1 mM by SMART assay; type: ADME; details: 1000 µM
Summary of the method: (§4)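 Drosophila SMART wing-spot assay, ST and HB crosses. Third-instar larvae (72 ± 4 h) placed on hydrated instant mashed potato medium containing compound at 0.25, 0.5 or 1.0 mM final. Negative control: water with 1% Tween-80 and 3% ethanol. Statistics by Frei and Würgler two-sided U test, P≤0.05.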

[18] = Toxicity in Drosophila melanogaster assessed as survival rate at 0.25 to 1 mM; details: 1000 µM
Summary of the method: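 Drosophila SMART assay using third-instar larvae (72 ± 4 h) from ST and HB crosses. Larvae exposed in hydrated instant mashed-potato medium at 0.25, 0.5 and 1.0 mM final. Vehicle control: water with 1% Tween-80 and 3% ethanol. Survival of treated groups compared statistically with the vehicle control.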

[19] = system: Chlamydia trachomatis; assay: Anti-chlamydial activity against Chlamydia trachomatis Serovar LGV-L2 infected in Hep2 cells assessed as reduction in chlamydial infectivity by measuring decrease in inclusion forming units at 50 ug/ml treated at 8 hrs post-infection and 24 hrs later re-infecting fresh Hep2 cells monolayer with infected cells and measured at 24 hrs post re-infection by immunofluorescence staining based microscopy analysis; type: functional, organism-based
Summary of the method: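 HEp-2 cells in DMEM with 10% FBS, infected with C. trachomatis L2 at MOI 1. Compounds added 8 hpi in triplicate; DMSO stocks at 50 mg/mL. At 24 hpi lysates collected in sucrose storage medium, frozen at −80 °C, and used to infect fresh HEp-2 monolayers in 10-fold dilutions. After 24 h, stained with goat anti-MOMP and Alexa488 secondary. Inclusions counted in 15 fields at 20x; IFU = mean count per field corrected for dilution.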

[20] = Mutagenicity in Drosophila melanogaster somatic cells assessed as frequency of clone formation in ST crosses at 0.25 to 1 mM by SMART assay; type: ADME; details: 1000 µM; summary of the method: as §4
[21] = Drug metabolism in human liver microsomes assessed as amount of drug modified at 1 ug/ml […] in presence of NADPH by LC-MS/MS analysis; type: ADME, Microsome; details: read-out: Drug metabolism
[22] = Stability of compound in human liver microsomes at 1 ug/ml measured up to 60 mins in absence of NADPH by LC-MS/MS analysis; type: ADME, Microsome; details: 1 h
Summary of the method: (§5)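 Human liver microsomes (1.0 mg/mL protein) in 100 mM phosphate pH 7.4 with 10 mM MgCl2 and 2 mM NADPH, preincubated 10 min at 37 °C. Reaction started with compound at 1 μg/mL. Sampled at 0, 5, 15, 20, 30, 45 and 60 min and quenched in methanol with internal standard. Controls: no NADPH (negative), testosterone (positive). Analysed by LC-MS/MS, triplicate.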

[23] = Hepatic intrinsic clearance in human liver microsomes at 1 ug/ml measured per kg body weight up to 60 mins by LC-MS/MS analysis; type: ADME, Microsome; details: 1 h
[24] = Intrinsic clearance in human liver microsomes at 1 ug/ml measured per mg protein up to 60 mins by LC-MS/MS analysis; type: ADME, Microsome; details: microsomes, 1 h; summary of the method: as §5
[25] = Half life in human liver microsomes at 1 ug/ml measured up to 60 mins by LC-MS/MS analysis; type: ADME, Microsome; details: microsomes, 1 h; summary of the method: as §5

| Structure (SMILES) | inhibition [4] | inhibition [5] | inhibition [6] | inhibition [7] | inhibition [8] | inhibition [9] | inhibition [10] | inhibition [11] | Activity [13] | inhibition [14] | Activity [15] | inhibition [16] | inhibition [19] | further results |
| --- | --- | --- | --- | --- | --- | --- | --- | --- | --- | --- | --- | --- | --- | --- |
| CC(C)(C(=O)NCCSc1ccccc1Cl)S(=O)(=O)c1ccccc1 | inactive |  |  |  |  |  |  |  |  |  |  |  |  | Activity [1]: inactive; Activity [2]: Not Active; Activity [3]: Not Active |
| Cc1ccc(CN2CCN(C(=O)C(C)(C)S(=O)(=O)c3ccc(C(F)(F)F)cn3)CC2)cc1 | Active | inactive | inactive | inactive | inactive | inactive | inactive | inactive | inactive | inactive | inactive | inactive |  | Activity [12]: Non-Toxic |
| CC(C)(C(=O)N1CCN(Cc2cccc(Cl)c2)CC1)S(=O)(=O)c1ccc(C(F)(F)F)cn1 | Active | inactive | inactive | inactive | inactive | inactive | inactive | inactive |  | inactive |  | inactive | Active | Activity [17]: Non-Toxic; Activity [18]: Non-Toxic; Activity [20]: Non-Toxic |
| CC(C)(C(=O)NCCOc1ccccc1Cl)S(=O)(=O)c1ccccc1 | inactive | inactive | inactive | inactive | inactive | inactive | inactive | inactive |  | inactive |  | inactive |  | Activity [18]: Non-Toxic |
| CC(C)(C(=O)NCCOc1ccccc1)S(=O)(=O)c1ccc(C(F)(F)F)cn1 | Active | inactive | inactive | inactive | inactive | inactive | inactive | inactive | inactive | inactive | inactive | inactive | Active | metabolised at 10 min, 1 ug/ml [21]: 90%; Stability [22]: Stable; CLH [23]: 1460 mL/min/kg; microsomal intrinsic clearance [24]: 185.6 µL/min; t1/2 [25]: 3.73 min |
| CC(C)(C(=O)NCCSc1ccc(Cl)cc1)S(=O)(=O)c1ccccc1 | inactive | inactive | inactive | inactive | inactive | inactive | inactive | inactive |  | inactive |  | inactive |  | Activity [1]: inactive; Activity [2]: Not Active; Activity [3]: Not Active |
| Cc1ccccc1N1CCN(C(=O)C(C)(C)S(=O)(=O)c2ccc(C(F)(F)F)cn2)CC1 | Active | inactive | inactive | inactive | inactive | inactive | inactive | inactive | inactive | inactive | inactive | inactive | Active |  |
| CC(C)(C(=O)NCCOc1ccccc1Cl)S(=O)(=O)c1ccc(C(F)(F)F)cn1 | Active | inactive | inactive | inactive | inactive | inactive | inactive | inactive | inactive | inactive | inactive | inactive |  |  |
| NCCBr |  | inactive | inactive | inactive | inactive | inactive | inactive | inactive | inactive | inactive | inactive | inactive |  |  |
